Three compounds from ChEMBL document CHEMBL1158007, “Steroidal glycosides from the bulbs of Allium jesdianum” (J Nat Prod, 1999) can be followed below.

In general, IC50 refers to the concentration that inhibits the measured activity by half.

This test concerns HL-60. The test is described as follows: Cytotoxicity against human HL-60 cells after 72 hrs by MTT assay. It is filed as functional, cell-based. Put shortly:
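HL-60 cells grown in RPMI 1640 with 10% FBS, L-glutamine, penicillin and streptomycin, seeded at 3 × 10^4 cells/mL, and preincubated 24 h at 37 °C in 5% CO2. Sample in EtOH-H2O (1:1) added to a final 0.01-10 µg/mL, with vehicle-only controls, for 72 h. MTT added for 4 h, then formazan dissolved in DMSO and read at 550 nm. IC50 taken from the dose-response curve.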
On the technique in general: Tetrazolium dyes change colour on reduction, which living cells bring about.

Each structure is given as a SMILES string. Active and inactive are the calls of the source. The calls are words filed in the database; no cut-off is given here. Some results are limits rather than exact numbers.

With `C[C@@H]1CC[C@@]2(OC1)O[C@H]1C[C@H]3[C@@H]4C[C@H](O)[C@H]5C[C@@H](O[C@@H]6O[C@H](CO)[C@H](O[C@@H]7O[C@H](CO)[C@@H](O)[C@H](O[C@@H]8OC[C@@H](O)[C@H](O)[C@H]8O)[C@H]7O[C@@H]7O[C@H](CO)[C@@H](O)[C@H](O)[C@H]7O)[C@H](O)[C@H]6O)[C@H](O)C[C@]5(C)[C@H]4CC[C@]3(C)[C@H]1[C@@H]2C`, where the note is “HL-60, 72 h”, the IC50 is more than 10 µg/mL.

For the compound `CC(C)CC[C@H](O)[C@@H](C)[C@H]1[C@@H](O[C@@H]2O[C@H](CO)[C@@H](O)[C@H](O)[C@H]2O)C[C@H]2[C@@H]3CC=C4C[C@@H](O)C[C@@H](O[C@@H]5O[C@H](CO)[C@@H](O)[C@H](O)[C@H]5O)[C@]4(C)[C@H]3CC[C@]12C`, the outcome was inactive.

With `CC(C)CC[C@H](O)[C@@H](C)[C@H]1[C@@H](O[C@@H]2O[C@H](CO)[C@@H](O)[C@H](O)[C@H]2O)C[C@H]2[C@@H]3CC=C4C[C@@H](O)C[C@@H](O[C@@H]5O[C@@H](C)[C@H](O)[C@@H](O)[C@H]5O)[C@]4(C)[C@H]3CC[C@]12C`, the result was inactive.
